Results reported in ChEMBL document CHEMBL1149191, “Novel pyridazino[4,3-b]indoles with dual inhibitory activity against Mycobacterium tuberculosis and monoamine oxidase” (J Med Chem, 2004).
In brackets after ≈: the same amount, converted by molar mass.

Tests used:
[1] = tested on: Mycobacterium tuberculosis; assay: In vitro inhibition of Mycobacterium tuberculosis H37Rv, determined at 2 ug/mL; type: functional
Outline: (§1)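 M. tuberculosis H37Rv (Pasteur) grown twice for 1 week each in Dubos broth at 37 °C, washed, then filtered to remove clumps. 25 × 10⁴ CFU per well in RPMI 1640 with 5 mM HEPES, 2 mM L-glutamine and 2% FBS. Compound added from DMSO stock; 5,6-[³H]-uracil added at 24 h, then 18 h at 37 °C.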

[2] = tested on: Mycobacterium tuberculosis; assay: In vitro inhibition of Mycobacterium tuberculosis H37Rv, determined at 20 ug/mL; type: functional; outline: as §1
[3] = tested on: Mycobacterium tuberculosis; assay: In vitro inhibition of Mycobacterium tuberculosis H37Rv, determined at 0.2 ug/mL; type: functional; outline: as §1
[4] = target: T1, Amine oxidase [flavin-containing] A (Rattus norvegicus, UniProt P21396); assay: Inhibition of Monoamine oxidase A from rat liver mitochondria
T1 sequence (P21396 whole entry): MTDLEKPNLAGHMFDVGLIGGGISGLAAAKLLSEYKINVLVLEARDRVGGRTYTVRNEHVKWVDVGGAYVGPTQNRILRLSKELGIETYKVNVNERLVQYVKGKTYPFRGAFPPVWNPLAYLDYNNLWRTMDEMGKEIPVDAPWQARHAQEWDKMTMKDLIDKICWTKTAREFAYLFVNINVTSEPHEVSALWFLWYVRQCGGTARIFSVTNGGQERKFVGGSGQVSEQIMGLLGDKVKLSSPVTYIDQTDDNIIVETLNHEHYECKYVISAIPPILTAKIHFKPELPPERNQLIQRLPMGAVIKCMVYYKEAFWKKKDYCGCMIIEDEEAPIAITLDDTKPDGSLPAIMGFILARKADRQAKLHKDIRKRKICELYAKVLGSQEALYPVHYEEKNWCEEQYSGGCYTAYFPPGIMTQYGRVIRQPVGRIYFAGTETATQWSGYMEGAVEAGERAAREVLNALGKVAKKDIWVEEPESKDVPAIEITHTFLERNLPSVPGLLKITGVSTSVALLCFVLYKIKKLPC
Outline: (§2)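 Rat liver mitochondria from differential centrifugation, in 50 mM phosphate buffer pH 7.4. Preincubated with inhibitor (10⁻⁸–10⁻³ or 10⁻⁴ M) for 60 min at 37 °C. MAO-A activity measured radiometrically as ¹⁴C-aldehyde formed from 0.1 mM [¹⁴C]-5-hydroxytryptamine creatinine sulfate; IC50 reported.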

[5] = target: T2, Amine oxidase [flavin-containing] B (Rattus norvegicus, UniProt P19643); assay: Inhibitory activity against Monoamine oxidase B isolated from rat liver mitochondria using [14C]phenylethylamine; NI denotes no inhibition at 1000 uM
T2 sequence (P19643 whole entry): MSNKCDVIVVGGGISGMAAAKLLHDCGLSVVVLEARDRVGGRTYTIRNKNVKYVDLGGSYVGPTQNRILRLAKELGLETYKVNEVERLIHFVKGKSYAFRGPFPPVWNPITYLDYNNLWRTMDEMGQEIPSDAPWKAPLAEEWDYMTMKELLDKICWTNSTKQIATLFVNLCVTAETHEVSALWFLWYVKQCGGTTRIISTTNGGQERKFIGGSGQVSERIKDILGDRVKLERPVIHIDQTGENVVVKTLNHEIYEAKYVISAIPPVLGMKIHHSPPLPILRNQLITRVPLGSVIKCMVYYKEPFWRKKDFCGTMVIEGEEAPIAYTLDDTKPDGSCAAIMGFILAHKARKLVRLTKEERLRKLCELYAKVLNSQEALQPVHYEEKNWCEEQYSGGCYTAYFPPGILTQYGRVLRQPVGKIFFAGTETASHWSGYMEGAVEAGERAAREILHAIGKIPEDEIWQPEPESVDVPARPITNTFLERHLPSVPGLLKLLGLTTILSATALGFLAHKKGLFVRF
Outline: (§3)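 Rat liver mitochondria from differential centrifugation, in 50 mM phosphate buffer pH 7.4. Preincubated with inhibitor (10⁻⁸–10⁻³ or 10⁻⁴ M) for 60 min at 37 °C. MAO-B activity measured radiometrically as ¹⁴C-aldehyde formed from 10 μM [¹⁴C]-phenylethylamine; IC50 reported.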

[6] = target: T2, Amine oxidase [flavin-containing] B; assay: Inhibition of Monoamine oxidase B from rat liver mitochondria; outline: as §3
[7] = tested on: Mycobacterium tuberculosis; assay: Minimal inhibitory activity of compound against Mycobacterium tuberculosis H37Rv; type: functional
Outline: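 Same H37Rv [³H]-uracil incorporation assay: compound at final 20, 2.0 and 0.2 μg/mL, 24 h, then 1 μCi 5,6-[³H]-uracil for 18 h at 37 °C, harvested on filters, scintillation counted, triplicate. MIC50 is the concentration giving 50% reduction in cpm versus drug-free plate at the same bacterial dilution.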

[8] = target: T1, Amine oxidase [flavin-containing] A; assay: Inhibitory activity of compound against Monoamine oxidase A isolated from rat liver mitochondria using [14C]5-HT creatinine sulfate; NI denotes no inhibition at 1000 uM; outline: as §2

Compound	inhibition at 2 µg/mL [1]	inhibition at 20 µg/mL [2]	inhibition at 0.2 µg/mL [3]	IC50 [4]	IC50 [5]	IC50 [6]	MIC50 [7]	IC50 [8]
Nc1[nH]nc2c3ccccc3nc-2c1-c1ccccc1F	0%	40.3%	0%	631 µM	No inhibition	–	–	–
CN(C)c1ccc(-c2c3nc4ccccc4c-3n[nH]c2N)cc1	10%	66%	5.2%	79.4 µM	–	~1000 µM	–	–
CO[C@H]1/C=C/O[C@@]2(C)Oc3c(C)c(O)c4c(O)c(c(/C=N/N5CCN(C)CC5)c(O)c4c3C2=O)NC(=O)/C(C)=C\C=C\[C@H](C)[C@H](O)[C@@H](C)[C@@H](O)[C@@H](C)[C@H](OC(C)=O)[C@@H]1C [RIFAMPIN]	91.7%	94.3%	54.8%	–	–	–	0.1 mg/L (≈ 0.122 µM)	–
Cn1c2ccccc2c2nnc(N)c(-c3ccccc3F)c21	0%	45.3%	0%	–	–	41.6 µM	–	No inhibition
Cc1ccc2c(c1)c1nnc(N)c(-c3ccc(C(C)C)cc3)c1n2C	0%	40.5%	0%	–	–	–	–	–
Nc1[nH]nc2c3ccccc3nc-2c1-c1cccc(Br)c1	0%	32%	0%	–	–	–	–	–
Nc1[nH]nc2c3ccccc3nc-2c1-c1ccc(F)cc1	0%	35.1%	0%	–	No inhibition	–	–	No inhibition
Cc1ccc(-c2c3nc4ccccc4c-3n[nH]c2N)cc1	0%	40.5%	0%	31.6 µM	–	158 µM	16.5 mg/L (≈ 60.1 µM)	–
Cn1c2ccccc2c2nnc(NC=O)c(-c3ccccc3)c21	–	0%	–	–	–	–	–	–
CCCn1c2ccccc2c2nnc(N)c(-c3ccc(C(C)C)cc3)c21	0%	20%	0%	–	–	–	–	–
CC(C)c1ccc(-c2c(N3C(=O)c4ccccc4C3=O)nnc3c4ccccc4n(C)c23)cc1	–	0%	–	–	–	–	–	–
CCn1c2ccccc2c2nnc(N)c(-c3ccccc3Cl)c21	0%	15.9%	0%	~1000 µM	–	~1000 µM	–	–
CC(C)c1ccc(-c2c(O)nnc3c4ccccc4n(C)c23)cc1	–	0%	–	–	–	–	–	–
CC(C)c1ccc(-c2c3nc4ccc(Br)cc4c-3n[nH]c2N)cc1	56.3%	88.5%	7.1%	63 µM	–	79 µM	1.77 mg/L (≈ 4.64 µM)	–
Cc1ccc(-c2c(N)nnc3c4ccccc4n(C)c23)cc1	0%	62.3%	0%	–	–	–	–	–
Nc1nnc2c3ccccc3n(Cc3ccccc3)c2c1-c1ccccc1Cl	0%	50.8%	0%	17.8 µM	–	35.4 µM	–	–
Cn1c2ccc(Br)cc2c2nnc(N)c(-c3ccccc3)c21	0%	54.2%	0%	–	–	–	–	–
COc1ccc(-c2c3nc4ccccc4c-3n[nH]c2N)cc1	0%	30.2%	0%	–	–	–	14.9 mg/L (≈ 51.2 µM)	–
